{"data": "Measurements of several laboratories", "PBRM1 BD2": "Protein polybromo-1, BD2 (PBRM1, Homo sapiens, UniProt Q86U86)", "CSNK1A1L": "Casein kinase I isoform alpha-like (CSNK1A1L, Homo sapiens, UniProt Q8N752)", "PBRM1 bromodomain": "Protein polybromo-1, bromodomain (PBRM1, Homo sapiens, UniProt Q86U86)", "BRD2 BD2": "Bromodomain-containing protein 2, BD2 (BRD2, Homo sapiens, UniProt P25440)", "Abl1": "Tyrosine-protein kinase ABL1 (Abl1, Mus musculus, UniProt P00520)", "ALDH2": "Aldehyde dehydrogenase, mitochondrial (ALDH2, Homo sapiens, UniProt P05091)", "note": "Protocols differ between the studies behind these lines."}
{"target": "PBRM1 BD2", "assay": "thermal stability, DSF", "setting": "10 µM", "measurement": "ΔTm", "value": "0.23 °C", "Compound": "Cc1cnc(Nc2ccc(OCCN3CCCC3)cc2)nc1Nc1cccc(S(=O)(=O)NC(C)(C)C)c1"}
{"target": "CSNK1A1L", "assay": "cell-free assay", "setting": "20 µM", "measurement": "remaining signal", "value": "39%", "Compound": "Nc1ncnc2occ(-c3ccc(NC(=O)Nc4cc(C(F)(F)F)ccc4F)cc3)c12"}
{"target": "PBRM1 bromodomain", "assay": "thermal stability, DSF", "setting": "100 µM", "measurement": "ΔTm", "value": "5.82 °C", "Compound": "CCC(/C=C1\\CCCn2c1nc(=O)c1c(Cl)cccc12)CC"}
{"target": "Insulin receptor (INSR, Homo sapiens, UniProt P06213)", "assay": "enzyme activity, inhibitor, FRET", "setting": "10 µM", "measurement": "inhibition", "value": "31%", "Compound": "CN(C)C1CCN(CC#Cc2nn(C3CCCC3)c3nc(NCc4ccccc4)ncc23)C1 (stereo not shown)"}
{"target": "BRD2 BD2", "assay": "binding, competition with immobilised ligand", "setting": "1 µM", "measurement": "remaining binding", "value": "10%", "Compound": "NS(=O)(=O)c1ccc(Nc2nc(-c3ccc(F)cc3)c3ccccc3n2)cc1"}
{"target": "PBRM1 bromodomain", "assay": "thermal stability, DSF", "setting": "100 µM", "measurement": "ΔTm", "value": "2.23 °C", "Compound": "CCC(/C=C1\\CCn2c1nc(=O)c1c(Cl)c(Cl)ccc12)CC"}
{"target": "CSNK1A1L", "assay": "enzyme activity", "setting": "23.5 nM", "measurement": "remaining activity", "value": "100%", "Compound": "Cc1ccc(C(=O)Nc2ccc(CN3CCN(C)CC3)c(C(F)(F)F)c2)cc1C#Cc1cnc2cccnn12"}
{"target": "BRD2 BD2", "assay": "thermal stability, DSF", "setting": "10 µM", "measurement": "ΔTm", "value": "0.4 °C", "Compound": "Cc1cc2c(cc1N1C(=O)c3cccc4c(Cl)ccc(c34)C1=O)n(C)c(=O)n2C"}
{"target": "Adenosine receptor A2b (ADORA2B, Homo sapiens, UniProt P29275)", "assay": "ligand displacement, radioligand", "setting": "10 µM, cell membranes", "measurement": "inhibition", "value": "0%", "Compound": "CC(C)CCCC(C)N1CCCn2c1nc1c2c(=O)n(C)c(=O)n1C (stereo not shown)"}
{"target": "Serine/threonine-protein kinase N2 (PKN2, Homo sapiens, UniProt Q16513)", "assay": "enzyme activity, inhibitor", "setting": "0.5 µM", "measurement": "remaining activity", "value": "14%", "Compound": "CCCOc1ccc(OC)c(F)c1C(=O)c1ccc(C(=O)N[C@@H]2CNC[C@H]2NC(=O)c2ccc3[nH]ncc3c2)cc1"}
{"target": "PBRM1 BD2", "assay": "thermal stability, DSF", "setting": "100 µM", "measurement": "ΔTm", "value": "3.03 °C", "Compound": "CCC/C=C1\\CCn2c1nc(=O)c1c(Cl)cccc12"}
{"target": "CAAX prenyl protease 2 (Homo sapiens, UniProt Q9Y256)", "assay": "enzyme activity, inhibitor", "setting": "10 µM", "measurement": "remaining activity", "value": "< 40%", "Compound": "CC(C)(C)c1ccc(NC(c2ccccc2)c2ccc3ccccc3c2O)cc1 (stereo not shown)"}
{"target": "PBRM1 BD2", "assay": "thermal stability, DSF", "setting": "100 µM", "measurement": "ΔTm", "value": "2.66 °C", "Compound": "CCC(CC)CC1CCn2c1nc(=O)c1c(Cl)cccc12 (racemic)"}
{"target": "Abl1", "assay": "enzyme activity, inhibitor, radiometric", "setting": "1 µM", "measurement": "remaining activity", "value": "99%", "Compound": "Cc1cnc(NC2CCOCC2)nc1-n1cnc(C(=O)NC(CN)c2cc(F)cc(Cl)c2)c1 (stereo not shown)"}
{"target": "ALDH2", "assay": "enzyme activity, inhibitor, absorbance", "setting": "10 µM", "measurement": "remaining activity", "value": "20.7%", "Compound": "Cc1oc2cc3oc(=O)c(C)c(C)c3cc2c1C"}
{"target": "Protein polybromo-1, BD1 (PBRM1, Homo sapiens, UniProt Q86U86)", "assay": "thermal stability, DSF", "setting": "10 µM", "measurement": "ΔTm", "value": "0 °C", "Compound": "Oc1ccc(-c2nc(-c3ccncc3)c(-c3ccc(F)cc3)[nH]2)cc1"}
{"target": "PBRM1 BD2", "assay": "thermal stability, DSF", "setting": "100 µM", "measurement": "ΔTm", "value": "-6.11 °C", "Compound": "O=c1nc2n(c3cccc(Cl)c13)CC/C2=C\\c1ccccc1"}
{"target": "ALDH2", "assay": "enzyme activity, substrate", "measurement": "Km", "value": "~20 µM", "Compound": "O=[N+]([O-])OCC(CO[N+](=O)[O-])O[N+](=O)[O-]"}
{"target": "PBRM1 BD2", "assay": "thermal stability, DSF", "setting": "100 µM", "measurement": "ΔTm", "value": "4.96 °C", "Compound": "CC(C)(C)C/C=C1\\CCn2c1nc(=O)c1c(Cl)cccc12"}
{"target": "Abl1", "assay": "cell-free assay", "setting": "10 µM", "measurement": "remaining signal", "value": "-2%", "Compound": "Cc1ccc(NC(=O)c2ccc(C)c(C(F)(F)F)c2)cc1C#Cc1nn(C2CCC(O)CC2)c2ncnc(N)c12 (stereo not shown)"}
{"target": "PBRM1 bromodomain", "assay": "thermal stability, DSF", "setting": "100 µM", "measurement": "ΔTm", "value": "-0.42 °C", "Compound": "CCC(/C=C1\\CCn2c1nc(=O)c1ccc(O)cc12)CC"}
{"target": "PBRM1 bromodomain", "assay": "thermal stability, DSF", "setting": "10 µM", "measurement": "ΔTm", "value": "1.33 °C", "Compound": "C[S+]([O-])c1ccc(-c2nc(-c3ccncc3)c(-c3ccc(F)cc3)[nH]2)cc1 (stereo not shown)"}
